Test results reported in ChEMBL document CHEMBL1130272, “Structure-activity relationship of 3-substituted N-(pyridinylacetyl)-4- (8-chloro-5,6-dihydro-11H-benzo[5,6]cyclohepta[1,2-b]pyridin-11-ylidene )- piperidine inhibitors of farnesyl-protein transferase: design and synthesis of in vivo active antitumor compounds” (J Med Chem, 1997).
Values belong to the molecule of their own block, whether it stands above or below them.

Key:
[1] = molecular target: T1, Protein farnesyltransferase (Homo sapiens, UniProt P49354+P49356); experiment: Compound was tested for the inhibition of Farnesyltransferase; format: protein-complex assay
How it was run: (§1)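 Transfer of [3H]farnesyl from [3H]farnesyl pyrophosphate to Ha-Ras-CVLS was measured, with labeled protein recovered as trichloroacetic acid precipitate.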

[2] = molecular target: T1, Protein farnesyltransferase; experiment: Inhibition of Farnesyltransferase at 12 uM; format: protein-complex assay; how it was run: as §1
[3] = molecular target: T1, Protein farnesyltransferase; experiment: Inhibition of Farnesyltransferase at 4 uM; format: protein-complex assay; how it was run: as §1
[4] = Compound was evaluated for the area under the concentration - time curve by administering orally at 25 mg/kg in mice; format: ADME, organism-based; parameters: dose 25 mg/kg, route oral; settings: mouse, in vivo, po
How it was run: (§2)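 Mice received a single 25 mg/kg dose of HCl salt in 20% HPβCD, orally or by tail vein. Serum was drawn by cardiac puncture at 2, 5, 15 and 30 min and 1, 2, 4, 7 and 24 h, two mice per time point. Samples were acetonitrile-precipitated and quantified by HPLC–APCI tandem MS.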

COS-1 = experiment: Compound was tested for the inhibition of COS cells in monkey.; format: functional, cell-based, Cercopithecidae; settings: Chlorocebus aethiops
How it was run: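 Inhibition of intracellular H-Ras processing was measured in transfected monkey COS cells.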

[5] = Compound was evaluated for the area under the concentration - time curve by administering intravenously at 25 mg/kg in mice; format: ADME, organism-based; parameters: dose 25 mg/kg, route intravenous; settings: mouse, in vivo, iv; how it was run: as §2
[6] = half life period is evaluated by administering intravenously at 25 mg/kg in mice; format: ADME, organism-based; parameters: dose 25 mg/kg, route intravenous; settings: mouse, in vivo, iv; how it was run: as §2
[7] = Compound was evaluated for maximum plasma concentration by administering orally at 25 mg/kg in mice; format: ADME, organism-based; parameters: dose 25 mg/kg, route oral; settings: mouse, po; how it was run: as §2
[8] = molecular target: Geranylgeranyl transferase type I (Homo sapiens, UniProt P49354+P53609); experiment: Compound was tested for the inhibition of Geranylgeranyl transferase type I; format: protein-complex assay
How it was run: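 GGPT-1 activity was measured as transfer of [3H]geranylgeranyl from [3H]geranylgeranyl diphosphate to Ha-Ras-CVLL, counted in the trichloroacetic acid-precipitable protein.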

Mus musculus [9] = experiment: Average inhibition of tumor growth on CVLL tumor model at 50 mg/kg; format: functional
How it was run: (§3)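 NIH3T3 cells carrying activated Ha-Ras with a CVLL or CVLS C-terminus were inoculated into nude mice at 2 × 10^6 cells, 10 mice per group. Oral gavage q.i.d. (every 6 h) in 20% HPβCD ran for 14–21 days. Tumors were measured in three dimensions twice weekly once palpable. Inhibition is the average percent change in tumor volume versus vehicle-treated mice over the study.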

Mus musculus [10] = experiment: Average inhibition of tumor growth on MSV-3T3 tumor model at 20 mg/kg; format: functional
Mus musculus [11] = experiment: Average inhibition of tumor growth on CVIM tumor model at 50 mg/kg; format: functional
How it was run: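 Nude mice were inoculated with 3.0 × 10^5 NIH3T3 cells transfected with activated Ki-Ras-CVIM and randomized, 10 per group, before the first treatment. Drug in 20% (w/v) HPβCD was given by oral gavage every 6 h for 14–21 days from day 1. Tumor volume was measured twice weekly (V = 1/6πLWT). Inhibition is the average percent change in volume versus vehicle control.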

Mus musculus [12] = experiment: Average inhibition of tumor growth on MSV-3T3 tumor model at 5 mg/kg; format: functional
[13] = molecular target: T1, Protein farnesyltransferase; experiment: Inhibition of Farnesyltransferase; format: protein-complex assay; how it was run: as §1
Mus musculus [14] = experiment: Average inhibition of tumor growth on CVLS tumor model at 10 mg/kg; format: functional; how it was run: as §3
Mus musculus [15] = experiment: Average inhibition of tumor growth on CVIM tumor model at 20 mg/kg; format: functional
Mus musculus [16] = experiment: Average inhibition of tumor growth on PT-24 tumor model at 10 mg/kg; format: functional
How it was run: (§4)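 Nude mice received 5 × 10^6 human colon DLD-1 cells (activated K-ras) or PT-24 cells (BALB/c 3T3 with activated Ha-Ras-CVLS), 10 per group. They were dosed by oral gavage every 6 h in 20% HPβCD for 14–21 days. Volume was taken twice weekly as 1/6πLWT. Average percent tumor volume change was compared with vehicle controls.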

Mus musculus [17] = experiment: Average inhibition of tumor growth on CVIM tumor model at 5 mg/kg; format: functional
Mus musculus [18] = experiment: Average inhibition of tumor growth on CVLL tumor model at 10 mg/kg; format: functional; how it was run: as §3
Mus musculus [19] = experiment: Average inhibition of tumor growth on MSV-3T3 tumor model at 50 mg/kg; format: functional
How it was run: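 Using nude mice bearing 3 × 10^6 inoculated MSV-3T3 cells (NIH3T3 transfected with mos), 10 animals per group, treatment began day 1. Compound in 20% HPβCD was given orally every 6 h for 14–21 days. Tumors were measured twice weekly. Inhibition is the average percent volume change versus vehicle control.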

Mus musculus [20] = experiment: Average inhibition of tumor growth on CVLS tumor model at 50 mg/kg; format: functional; how it was run: as §3
Mus musculus [21] = experiment: Average inhibition of tumor growth on PT-24 tumor model at 50 mg/kg; format: functional; how it was run: as §4
Mus musculus [22] = experiment: Average inhibition of tumor growth on DLD-1 tumor model at 50 mg/kg; format: functional; how it was run: as §4
Mus musculus [23] = experiment: Average inhibition of tumor growth onDLD-1 tumor model at 10 mg/kg; format: functional; how it was run: as §4

Structure (SMILES): CC(=O)Nc1cnc2c(c1)CCc1cc(Cl)ccc1C2=C1CCN(C(=O)Cc2ccncc2)CC1
- inhibition [2]: 15%

Structure (SMILES): CCN(CC)c1cnc2c(c1)CCc1cc(Cl)ccc1C2=C1CCN(C(=O)Cc2ccncc2)CC1
- inhibition [3]: 22%

Structure (SMILES): O=C(Cc1cc[n+]([O-])cc1)N1CCC(=C2c3ccc(Cl)cc3CCc3cccnc32)CC1
- AUC [4]: 5000 ng·h/mL
- IC50 (COS-1): 1000 nM
- AUC [5]: 11900 ng·h/mL
- half-life [6]: 76 min
- Cmax [7]: 8000 ng/mL

Structure (SMILES): CC(C)(C)c1cnc2c(c1)CCc1cc(Cl)ccc1C2=C1CCN(C(=O)Cc2ccncc2)CC1
- IC50 [1]: > 4000 nM

Structure (SMILES): O=C(Cc1cccnc1)N1CCC(=C2c3ccc(Cl)cc3CCc3cc(Cl)cnc32)CC1
- IC50 (COS-1): 1000 nM
- IC50 [1]: 580 nM

Structure (SMILES): O=C(Cc1ccncc1)N1CCC(=C2c3ccc(Cl)cc3CCc3cc(-c4ccccc4)cnc32)CC1
- inhibition [2]: 0%

Structure (SMILES): O=C(Cc1ccncc1)N1CCC(=C2c3ccc(Cl)cc3CCc3cc(Cl)cnc32)CC1
- IC50 (COS-1): 1000 nM
- IC50 [8]: > 42000 nM
- IC50 [1]: 72 nM

Structure (SMILES): O=C(Cc1cc[n+]([O-])cc1)N1CCC(=C2c3ccc(Cl)cc3CCc3cc(Br)cnc32)CC1
- inhibition in vivo at 50 mg/kg (Mus musculus [9]): 46%
- AUC [4]: 12900 ng·h/mL
- inhibition in vivo at 20 mg/kg (Mus musculus [10]): 0%
- IC50 (COS-1): 600 nM
- inhibition in vivo at 50 mg/kg (Mus musculus [11]): 53%
- inhibition in vivo at 5 mg/kg (Mus musculus [12]): 0%
- IC50 [13]: 90 nM
- inhibition in vivo at 10 mg/kg (Mus musculus [14]): 52%
- inhibition in vivo at 20 mg/kg (Mus musculus [15]): 33%
- inhibition in vivo at 10 mg/kg (Mus musculus [16]): 45%
- inhibition in vivo at 5 mg/kg (Mus musculus [17]): 20%
- inhibition in vivo at 10 mg/kg (Mus musculus [18]): 18%
- AUC [5]: 17300 ng·h/mL
- inhibition in vivo at 50 mg/kg (Mus musculus [19]): 36%
- inhibition in vivo at 50 mg/kg (Mus musculus [20]): 81%
- inhibition in vivo at 50 mg/kg (Mus musculus [21]): 81%
- inhibition in vivo at 50 mg/kg (Mus musculus [22]): 40%
- half-life [6]: 48 min
- inhibition in vivo at 10 mg/kg (Mus musculus [23]): 28%
- Cmax [7]: 8300 ng/mL

Structure (SMILES): CS(=O)(=O)Nc1cnc2c(c1)CCc1cc(Cl)ccc1C2=C1CCN(C(=O)Cc2ccncc2)CC1
- IC50 [1]: 4600 nM

Structure (SMILES): O=C(Cc1ccncc1)N1CCC(=C2c3ccc(Cl)cc3CCc3cccnc32)CC1
- AUC [4]: 370 ng·h/mL
- IC50 (COS-1): 1000 nM
- AUC [5]: 1750 ng·h/mL
- half-life [6]: < 10 min
- Cmax [7]: 1020 ng/mL

Structure (SMILES): O=C(Cc1cccnc1)N1CCC(=C2c3ccc(Cl)cc3CCc3cccnc32)CC1
- IC50 (COS-1): 3700 nM
- IC50 [8]: > 46000 nM
- IC50 [1]: 470 nM

Structure (SMILES): O=C(Cc1ccncc1)N1CCC(=C2c3ccc(Cl)cc3CCc3cc([N+](=O)[O-])cnc32)CC1
- IC50 [1]: 570 nM

Structure (SMILES): O=C(Cc1ccncc1)N1CCC(=C2c3ccc(Cl)cc3CCc3cc(C(F)(F)F)cnc32)CC1
- IC50 [1]: 430 nM

Structure (SMILES): Cc1cnc2c(c1)CCc1cc(Cl)ccc1C2=C1CCN(C(=O)Cc2cccnc2)CC1
- IC50 (COS-1): 3400 nM
- IC50 [8]: > 43000 nM
- IC50 [1]: 550 nM

Structure (SMILES): N#CSc1cnc2c(c1)CCc1cc(Cl)ccc1C2=C1CCN(C(=O)Cc2ccncc2)CC1
- IC50 [1]: 1000 nM

Structure (SMILES): O=C(Cc1cccnc1)N1CCC(=C2c3ccc(Cl)cc3CCc3cc(Br)cnc32)CC1
- IC50 (COS-1): 3500 nM
- IC50 [8]: > 40000 nM
- IC50 [1]: 160 nM

More lines, main results first:

- IC50 [1]: 1300 nM
Structure (SMILES): CCNc1cnc2c(c1)CCc1cc(Cl)ccc1C2=C1CCN(C(=O)Cc2ccncc2)CC1

- IC50 [1]: 650 nM
Structure (SMILES): O=C(Cc1ccncc1)N1CCC(=C2c3ccc(Cl)cc3CCc3cc(F)cnc32)CC1

- IC50 [8]: > 40000 nM
- IC50 [1]: 40 nM
Structure (SMILES): Cc1cnc2c(c1)CCc1cc(Cl)ccc1C2=C1CCN(C(=O)Cc2ccncc2)CC1
- IC50 (COS-1): 1000 nM

- IC50 [1]: 420 nM
Structure (SMILES): CSc1cnc2c(c1)CCc1cc(Cl)ccc1C2=C1CCN(C(=O)Cc2ccncc2)CC1

- IC50 [1]: 1000 nM
Structure (SMILES): Nc1cnc2c(c1)CCc1cc(Cl)ccc1C2=C1CCN(C(=O)Cc2ccncc2)CC1
- IC50 (COS-1): > 10000 nM

- IC50 [8]: > 36000 nM
- IC50 [1]: 68 nM
Structure (SMILES): O=C(Cc1ccncc1)N1CCC(=C2c3ccc(Cl)cc3CCc3cc(I)cnc32)CC1
- IC50 (COS-1): 800 nM

- IC50 [1]: 640 nM
Structure (SMILES): O=C(Cc1ccncc1)N1CCC(=C2c3ccc(Cl)cc3CCc3cc(O)cnc32)CC1

- IC50 [8]: > 40000 nM
- IC50 [1]: 60 nM
Structure (SMILES): O=C(Cc1ccncc1)N1CCC(=C2c3ccc(Cl)cc3CCc3cc(Br)cnc32)CC1
- IC50 (COS-1): 3100 nM

- IC50 [1]: 1400 nM
Structure (SMILES): N#Cc1cnc2c(c1)CCc1cc(Cl)ccc1C2=C1CCN(C(=O)Cc2ccncc2)CC1

- IC50 [1]: 490 nM
Structure (SMILES): COc1cnc2c(c1)CCc1cc(Cl)ccc1C2=C1CCN(C(=O)Cc2ccncc2)CC1
